Reference: PubChem BioAssay
Unmarked numbers belong to inactive results.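 How the source made its calls: active means viability at or below 30% in both replicate assays; inconclusive means viability at or below 30% in just one of the two assays; inactive means the rest.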

experiment: HUVEC growth inhibition – cell-based, human, primary screen (AID 575); settings: HUVEC proliferation, CellTiter-Glo luminescence, 72 h; at 10 µM; hits give low values;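 further: 100% = median of untreated cell wells with 0.1% DMSO on each plate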
Summary of the method: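 Test system – primary HUVEC, no more than 12 passages · Dosing – one dose, 10 µM final, 0.1% DMSO · Times – 72 h treatment at 37 °C · Measured by – ATP-based CellTiter-Glo luminescent read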

Row | Structure (SMILES) | viability [%]
1 | Cc1nnc2n(-c3ccc(Cl)cc3)c(=O)c3c4c(sc3n12)CN(C)CC4 | 103
2 | O=c1oc2c3c4c(cc2s1)CCCN4CCC3 | 101
3 | Cc1cc(C)n2nc(SCc3nc4ccccc4[nH]3)nc2n1 | 98.3
4 | Cc1cc(C)cc(N(CC(=O)Nc2cccc(C)n2)S(=O)(=O)c2c(C)noc2C)c1 | 92.3
5 | COc1cccc(C2C3=C(N=C4SCC(=O)N42)c2ccccc2CC3)c1OC (stereo not given) | 65.7
6 | O=C(Cn1nc(Cc2ccncc2)c2ccccc2c1=O)N1CCN(C(=O)c2ccco2)CC1 | 85.6
7 | O=C(Nc1c(C(=O)NCc2ccco2)cnn1-c1ccccc1)c1ccc(F)cc1 | 91.9
8 | Cc1nc2ccc(S(=O)(=O)NC(C(=O)Nc3nccs3)C(C)C)cc2s1 (stereo not given) | 91.6
9 | Cn1nnnc1SCC(=O)N1CCN(c2ccccc2)CC1 | 97.4
10 | COc1cc2c(cc1OC)-c1nnc(C)n1C1(CCCC1)C2 | 114
11 | CS(=O)(=O)N(Cc1ccco1)CC(O)Cn1c2ccccc2c2ccccc21 (stereo not given) | 76.8
12 | COc1cccc(C2=NOC(C(=O)N3CCc4ccccc4C3)C2)c1 (stereo not given) | 92.2
13 | O=C(CC1Oc2ccccc2NC1=O)NCCCN1CCOCC1 (stereo not given) | 85.5
14 | CCOC(=O)N1CCN(C(=O)c2ccc(CS(=O)(=O)c3c(Cl)cccc3Cl)o2)CC1 | 107
15 | CCn1cc(SCC(=O)Nc2cc(C)on2)c2ccccc21 | 89.4
16 | COc1ccccc1N1CCN(C(=O)N2CCOCC2)CC1 | 86.9
17 | O=C(CSc1nnc2ccccn12)c1ccccc1 | 88.8
18 | CCOc1ccc(N(CC(=O)OC)S(=O)(=O)c2ccc(OC)c(OC)c2)cc1 | 87.2
19 | CCCCSc1nc(CCC)cc(=O)[nH]1 | 91.9
20 | O=C(CN1CCN(Cc2ccccc2F)C1=O)NCc1cccnc1 | 108

Row | Structure (SMILES) | viability [%]
21 | COc1ccc(OC)c(C(=O)c2ccc(C(=O)O)cc2)c1 | 87.2
22 | Cc1ccc(C)n1-n1c(C)nc2sc(-c3ccccc3)cc2c1=O | 80.3
23 | CCn1c(C(=O)N2CCC(C(=O)N3CCN(c4ccccn4)CC3)CC2)cc2sccc21 | 93.4
24 | C=CCSc1nc(N)c2c(C)c(C)sc2n1 | 86.5
25 | COc1ccc(OCCSc2nc3ccccc3n2CC(=O)O)cc1 | 85.4
26 | Cc1nnc(SCC(=O)NCc2ccccc2)s1 | 81.2
27 | Clc1ccc(SCCCCn2ccnc2)cc1 | 102
28 | CC1(C)Oc2ccc3ccc(=O)oc3c2C(N2CCCCC2)C1O (stereo not given) | 89.6
29 | CSCCC(N=CC1=C(O)CC(C)(C)CC1=O)C(=O)O (stereo not given) | 99.4
30 | COc1ccc(C)cc1NC(=O)C1CCN(S(=O)(=O)c2cccc3cccnc23)CC1 | 102
31 | CCOc1ccc(-c2nnc(SCC(=O)N3CCN(c4ccccc4)CC3)o2)cc1 | 99.5
32 | CCCOc1ccc2ccccc2c1/C=N/n1cnnc1 | 66.7
33 | O=C(Cn1cc2c(n1)CCCCC2)N1CCc2ccccc21 | 67.6
34 | CCn1cc(C(=O)N2CCOCC2)c(=O)c2cc(S(=O)(=O)N(C)C3CCCCC3)ccc21 | 108
35 | COCCn1c(SCC(=O)Nc2ccc3c(c2)OCCO3)nc2c(c1=O)SC(C)C2 (stereo not given) | 108
36 | CC(C)CCN(C)C1CCN(S(=O)(=O)c2ccc(F)cc2)CC1 | 107
37 | COc1ccccc1-n1c(=O)[nH]c2c(C(N)=O)nc(-c3cccnc3)nc21 | 73.7
38 | Cn1c(/C=N/n2cnnc2)nc2ccccc21 | 105
39 | CN1CCN(CCCNC(=O)Cn2ncc3c4ccccc4n(C)c3c2=O)CC1 | 82.7
40 | CCOc1ccc(N(CC(=O)NCc2ccco2)S(=O)(=O)c2ccc(OC)c(OC)c2)cc1 | 89.3
